Test results reported in article PMC3070847 (Bioorganic & medicinal chemistry letters, 2011).

Target: HIV-1 IN (Human immunodeficiency virus type 1 group M subtype B, UniProt P04585)
Assay: Biochemical gel assay of HIV-1 IN
Conditions: IN IC50 3'-P, 3' processing function
Procedure, shortened: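 Recombinant HIV-1 integrase was used as the enzyme in the biochemical evaluation.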

SMILES | IC50
CCc1c(C(=O)c2ccccc2)n(COCc2ccccc2)c(=O)n(O)c1=O [Compound 17] | > 111 µM
CCc1c(C(=O)c2ccccc2)n(COCc2ccc(F)cc2)c(=O)n(O)c1=O [Compound 18] | > 111 µM
CCc1c(C(=O)c2cc(C)cc(C)c2)n(COCc2ccc(F)cc2)c(=O)n(O)c1=O [Compound 19] | > 111 µM
CCc1c(C(=O)c2cc(C)cc(C)c2)n(COCc2ccccc2)c(=O)n(O)c1=O [Compound 20] | > 111 µM
CCc1c(C(=O)c2ccccc2)n(COCCc2ccc(F)cc2)c(=O)n(O)c1=O [Compound 21] | > 111 µM
CCc1c(C(=O)c2cc(C)cc(C)c2)n(COCCc2ccc(F)cc2)c(=O)n(O)c1=O [Compound 22] | > 111 µM
CCOCn1c(C(=O)c2ccccc2)c(CC)c(=O)n(O)c1=O [Compound 23] | > 111 µM
CCOCn1c(C(=O)c2cc(C)cc(C)c2)c(CC)c(=O)n(O)c1=O [Compound 24] | > 111 µM
